Starred links: 1 amine or outer side, 2 acyl side, 3 side chain; linkers in the order of their positions; H or OH if unused. Non-standard residues stand in square brackets, D forms with d. Residues, ends and D or L forms follow the SMILES beside them. dTrp(2-Me) = Cc1[nH]c2ccccc2c1C[C@@H](N)C(=O)O; azaTyr = O=C(N(Cc1ccc(O)cc1)N[*:1])[*:2]; azaPhe = O=C(N(Cc1ccccc1)N[*:1])[*:2]; X1 = O=C(N(CCc1ccccc1)N[*:1])[*:2]; azaLeu = CC(C)CN(N[*:1])C(=O)[*:2]; azaPro = O=C(N1CCCN1[*:1])[*:2]; azaGly = NNC(=O)O
Legend:
[1] = target: Growth hormone secretagogue receptor type 1 (Homo sapiens, UniProt Q92847); experiment: Displacement of [125I]ghrelin expressed in LLC-PK1 cells incubated for 1 hr by gamma counting method; type: cell-based
Summary of the method: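 Membranes from LLC-PK1 cells transiently transfected with GHS-R1a (CaPO₄; harvested 24 h later; freeze/thaw lysis, 10000g), 10 μg protein/tube. Incubated with ¹²⁵I-ghrelin (40,000 cpm) and competitor 10⁻¹² to 10⁻⁵ M, 1 h at RT, in Tris/MgCl₂/EDTA/bacitracin buffer pH 7.3. Nonspecific binding set with 10⁻⁵ M competitor. Bound separated by filtration on PEI-soaked GF/C filters, gamma counted.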

Platelet glycoprotein 4 = Platelet glycoprotein 4 (Rattus norvegicus, UniProt Q07969); experiment: Displacement of photoactivatable [125I]-Tyr-Bpa-Ala-Hexarelin from CD36 in Sprague-Dawley rat cardiac membranes incubated for 60 mins by densitometry; type: cell membranes, Membrane
Chain of Platelet glycoprotein 4 (Q07969 whole entry): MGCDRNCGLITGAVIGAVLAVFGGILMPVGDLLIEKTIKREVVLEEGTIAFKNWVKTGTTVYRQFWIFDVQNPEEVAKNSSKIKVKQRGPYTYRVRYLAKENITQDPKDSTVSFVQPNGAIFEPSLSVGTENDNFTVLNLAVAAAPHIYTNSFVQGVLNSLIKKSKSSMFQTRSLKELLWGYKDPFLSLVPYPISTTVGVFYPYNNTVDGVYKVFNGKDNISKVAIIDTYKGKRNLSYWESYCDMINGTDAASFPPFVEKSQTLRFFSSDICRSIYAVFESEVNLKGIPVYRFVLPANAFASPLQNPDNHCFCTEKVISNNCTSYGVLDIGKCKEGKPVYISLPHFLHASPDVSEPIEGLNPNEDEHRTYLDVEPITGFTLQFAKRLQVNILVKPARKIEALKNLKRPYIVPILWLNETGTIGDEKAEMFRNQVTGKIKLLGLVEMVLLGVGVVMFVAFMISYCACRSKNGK

Chain of Growth hormone secretagogue receptor type 1 (Q92847 whole entry): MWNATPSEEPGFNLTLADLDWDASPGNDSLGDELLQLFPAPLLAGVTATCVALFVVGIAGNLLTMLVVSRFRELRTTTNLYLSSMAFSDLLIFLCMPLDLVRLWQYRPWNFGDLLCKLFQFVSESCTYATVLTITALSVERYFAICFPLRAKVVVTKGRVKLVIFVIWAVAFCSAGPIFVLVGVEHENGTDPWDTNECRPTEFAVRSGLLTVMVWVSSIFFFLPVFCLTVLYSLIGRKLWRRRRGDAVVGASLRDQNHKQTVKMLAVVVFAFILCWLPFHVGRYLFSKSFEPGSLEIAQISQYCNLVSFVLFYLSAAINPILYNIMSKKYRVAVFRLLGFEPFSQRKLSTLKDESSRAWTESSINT

SMILES	IC50 [1] [µM]	IC50 (Platelet glycoprotein 4) [µM]
C[C@H](NC(=O)[C@H](C)NC(=O)N(Cc1ccccc1)NC(=O)C(N)Cc1cnc[nH]1)C(=O)N[C@H](Cc1ccccc1)C(=O)N[C@@H](CCCCN)C(N)=O (some centres undefined)	> 10	> 10
C[C@H](NC(=O)[C@H](C)NC(=O)N(Cc1ccc(O)cc1)NC(=O)C(N)Cc1cnc[nH]1)C(=O)N[C@H](Cc1ccccc1)C(=O)N[C@@H](CCCCN)C(N)=O (some centres undefined)	> 10	> 10
CC(C)CN(NC(=O)[C@@H](Cc1c[nH]c2ccccc12)NC(=O)[C@H](C)N)C(=O)N[C@@H](Cc1c[nH]c2ccccc12)C(=O)N[C@H](Cc1ccccc1)C(=O)N[C@@H](CCCCN)C(N)=O	–	6.66
NCCCC[C@H](NC(=O)[C@@H](Cc1ccccc1)NC(=O)[C@@H]1CCCN1C(=O)NNC(=O)[C@@H](Cc1c[nH]c2ccccc12)NC(=O)[C@@H](N)Cc1cnc[nH]1)C(N)=O	> 10	> 10
C[C@H](NC(=O)N1CCCN1C(=O)[C@@H](N)Cc1cnc[nH]1)C(=O)N[C@@H](Cc1c[nH]c2ccccc12)C(=O)N[C@H](Cc1ccccc1)C(=O)N[C@@H](CCCCN)C(N)=O	> 10	> 10
CCC(=O)N[C@H](Cc1c[nH]c2ccccc12)C(=O)NN(CC(C)C)C(=O)N[C@@H](Cc1c[nH]c2ccccc12)C(=O)N[C@H](Cc1ccccc1)C(=O)N[C@@H](CCCCN)C(N)=O	3.86	> 10
CC(C)CN(NC(=O)[C@@H](Cc1c[nH]c2ccccc12)NC(=O)[C@@H](C)N)C(=O)N[C@@H](Cc1c[nH]c2ccccc12)C(=O)N[C@H](Cc1ccccc1)C(=O)N[C@@H](CCCCN)C(N)=O	–	13.3
CC(C)CN(NC(=O)[C@@H](Cc1c[nH]c2ccccc12)NC(=O)CN)C(=O)N[C@@H](Cc1c[nH]c2ccccc12)C(=O)N[C@H](Cc1ccccc1)C(=O)N[C@@H](CCCCN)C(N)=O	5.41	10.5
CC(C)CN(NC(=O)[C@@H](Cc1c[nH]c2ccccc12)NC(=O)[C@@H]1CCCN1)C(=O)N[C@@H](Cc1c[nH]c2ccccc12)C(=O)N[C@H](Cc1ccccc1)C(=O)N[C@@H](CCCCN)C(N)=O	1.17	7.97
CC(C)CN(NC(=O)[C@@H](Cc1c[nH]c2ccccc12)NC(=O)[C@@H](N)Cc1cnc[nH]1)C(=O)N[C@@H](Cc1c[nH]c2ccccc12)C(=O)N[C@H](Cc1ccccc1)C(N)=O	4.55	9.01
CC(C)CN(NC(=O)[C@@H](Cc1c[nH]c2ccccc12)NC(=O)[C@@H](N)Cc1cnc[nH]1)C(=O)N[C@@H](Cc1c[nH]c2ccccc12)C(N)=O	85.6	> 10
C[C@H](NC(=O)N(Cc1ccccc1)NC(=O)C(N)Cc1cnc[nH]1)C(=O)N[C@@H](Cc1c[nH]c2ccccc12)C(=O)N[C@H](Cc1ccccc1)C(=O)N[C@@H](CCCCN)C(N)=O (some centres undefined)	16.1	72.4
C[C@H](NC(=O)N(Cc1cccc2ccccc12)NC(=O)C(N)Cc1cnc[nH]1)C(=O)N[C@@H](Cc1c[nH]c2ccccc12)C(=O)N[C@H](Cc1ccccc1)C(=O)N[C@@H](CCCCN)C(N)=O (some centres undefined)	–	> 10
C[C@H](N)C(=O)NN(Cc1ccc(O)cc1)C(=O)N[C@@H](C)C(=O)N[C@@H](Cc1c[nH]c2ccccc12)C(=O)N[C@H](Cc1ccccc1)C(=O)N[C@@H](CCCCN)C(N)=O (H-A[azaTyr]AW[dF]K-NH2)	> 10	36.9
C[C@H](NC(=O)N(Cc1ccccc1)NC(=O)[C@@H](N)Cc1cnc[nH]1)C(=O)N[C@@H](Cc1c[nH]c2ccccc12)C(=O)N[C@H](C)C(=O)N[C@@H](CCCCN)C(N)=O (H-H[azaPhe]AW[dA]K-NH2)	> 10	> 10
C[C@H](NC(=O)[C@@H](Cc1ccccc1)NC(=O)[C@H](Cc1c[nH]c2ccccc12)NC(=O)[C@H](C)NC(=O)N(Cc1ccccc1)NC(=O)[C@@H](N)Cc1cnc[nH]1)C(N)=O (H-H[azaPhe]AW[dF]A-NH2)	–	> 10
C[C@H](NC(=O)N(Cc1ccc(O)cc1)NC(=O)[C@@H](N)Cc1cnc[nH]1)C(=O)N[C@@H](Cc1c[nH]c2ccccc12)C(=O)N[C@H](C)C(=O)N[C@@H](CCCCN)C(N)=O (H-H[azaTyr]AW[dA]K-NH2)	> 10	> 10
C[C@H](NC(=O)[C@@H](Cc1ccccc1)NC(=O)[C@H](Cc1c[nH]c2ccccc12)NC(=O)[C@H](C)NC(=O)N(Cc1ccc(O)cc1)NC(=O)[C@@H](N)Cc1cnc[nH]1)C(N)=O (H-H[azaTyr]AW[dF]A-NH2)	> 10	> 10
C[C@H](NC(=O)[C@@H](C)NC(=O)[C@@H](N)Cc1cnc[nH]1)C(=O)NN(Cc1ccccc1)C(=O)N[C@H](Cc1ccccc1)C(=O)N[C@@H](CCCCN)C(N)=O (H-H[dA]A[azaPhe][dF]K-NH2)	> 10	> 10
C[C@@H](NC(=O)[C@@H](N)Cc1cnc[nH]1)C(=O)NNC(=O)N[C@@H](Cc1c[nH]c2ccccc12)C(=O)N[C@H](Cc1ccccc1)C(=O)N[C@@H](CCCCN)C(N)=O (H-H[dA][azaGly]W[dF]K-NH2)	> 10	> 10
CC(C)CN(NC(=O)[C@@H](C)NC(=O)[C@@H](N)Cc1cnc[nH]1)C(=O)N[C@@H](Cc1c[nH]c2ccccc12)C(=O)N[C@H](Cc1ccccc1)C(=O)N[C@@H](CCCCN)C(N)=O (H-H[dA][azaLeu]W[dF]K-NH2)	> 10	> 10
C[C@H](NC(=O)[C@@H](Cc1c[nH]c2ccccc12)NC(=O)[C@@H](N)Cc1cnc[nH]1)C(=O)N[C@@H](Cc1c[nH]c2ccccc12)C(=O)N1CCCN1C(=O)N[C@@H](CCCCN)C(N)=O (H-H[dW]AW[azaPro]K-NH2)	> 10	> 10
C[C@H](NC(=O)[C@@H](Cc1c[nH]c2ccccc12)NC(=O)[C@@H](N)Cc1c[nH]cn1)C(=O)N[C@@H](Cc1c[nH]c2ccccc12)C(=O)N[C@H](Cc1ccccc1)C(=O)N[C@@H](CCCCN)C(N)=O (H-H[dW]AW[dF]K-NH2)	–	1.82
C[C@H](NC(=O)[C@@H](Cc1c[nH]c2ccccc12)NC(=O)[C@@H](N)Cc1cnc[nH]1)C(=O)NN(CCc1ccccc1)C(=O)N[C@H](Cc1ccccc1)C(=O)N[C@@H](CCCCN)C(N)=O (H-H[dW]A[X1][dF]K-NH2)	–	> 10
CC(C)CN(NC(=O)[C@H](C)NC(=O)[C@@H](Cc1c[nH]c2ccccc12)NC(=O)[C@@H](N)Cc1cnc[nH]1)C(=O)N[C@H](Cc1ccccc1)C(=O)N[C@@H](CCCCN)C(N)=O (H-H[dW]A[azaLeu][dF]K-NH2)	–	> 10
C[C@H](NC(=O)[C@@H](Cc1c[nH]c2ccccc12)NC(=O)[C@@H](N)Cc1cnc[nH]1)C(=O)NN(Cc1ccccc1)C(=O)N[C@H](C)C(=O)N[C@@H](CCCCN)C(N)=O (H-H[dW]A[azaPhe][dA]K-NH2)	> 10	> 10
C[C@H](NC(=O)[C@@H](Cc1ccccc1)NC(=O)N(Cc1ccccc1)NC(=O)[C@H](C)NC(=O)[C@@H](Cc1c[nH]c2ccccc12)NC(=O)[C@@H](N)Cc1cnc[nH]1)C(N)=O (H-H[dW]A[azaPhe][dF]A-NH2)	> 10	> 10
C[C@H](NC(=O)[C@@H](Cc1ccccc1)NC(=O)[C@H](Cc1c[nH]c2ccccc12)NC(=O)NNC(=O)[C@@H](Cc1c[nH]c2ccccc12)NC(=O)[C@@H](N)Cc1cnc[nH]1)C(N)=O (H-H[dW][azaGly]W[dF]A-NH2)	–	> 10
Cc1[nH]c2ccccc2c1C[C@@H](NC(=O)[C@@H](N)Cc1cnc[nH]1)C(=O)N[C@@H](C)C(=O)N[C@@H](Cc1c[nH]c2ccccc12)C(=O)N[C@H](Cc1ccccc1)C(=O)N[C@@H](CCCCN)C(N)=O [EXAMORELIN] (H-H[dTrp(2-Me)]AW[dF]K-NH2)	0.0159	–

Reference: ChEMBL document CHEMBL2163252, “Azapeptide analogues of the growth hormone releasing peptide 6 as cluster of differentiation 36 receptor ligands with reduced affinity for the growth hormone secretagogue receptor 1a” (J Med Chem, 2012)
